“Also recorded” adds a separate entry of the source.
What was measured:
Type in all cases: cell-based
TRPM8 = TRPM8 (Homo sapiens, UniProt Q7Z2W7); test: Selectivity Ca2+ assay in TRPM8-expressing HEK293 cells; conditions: 1s 50 μM; Fluo-8
TRPC6 = molecular target: T1, TRPC6 (Mus musculus, UniProt Q61143); test: Whole-cell voltage clamp of TRPC6 currents evoked by GSK1702934A
T1 sequence (Q61143 1-930): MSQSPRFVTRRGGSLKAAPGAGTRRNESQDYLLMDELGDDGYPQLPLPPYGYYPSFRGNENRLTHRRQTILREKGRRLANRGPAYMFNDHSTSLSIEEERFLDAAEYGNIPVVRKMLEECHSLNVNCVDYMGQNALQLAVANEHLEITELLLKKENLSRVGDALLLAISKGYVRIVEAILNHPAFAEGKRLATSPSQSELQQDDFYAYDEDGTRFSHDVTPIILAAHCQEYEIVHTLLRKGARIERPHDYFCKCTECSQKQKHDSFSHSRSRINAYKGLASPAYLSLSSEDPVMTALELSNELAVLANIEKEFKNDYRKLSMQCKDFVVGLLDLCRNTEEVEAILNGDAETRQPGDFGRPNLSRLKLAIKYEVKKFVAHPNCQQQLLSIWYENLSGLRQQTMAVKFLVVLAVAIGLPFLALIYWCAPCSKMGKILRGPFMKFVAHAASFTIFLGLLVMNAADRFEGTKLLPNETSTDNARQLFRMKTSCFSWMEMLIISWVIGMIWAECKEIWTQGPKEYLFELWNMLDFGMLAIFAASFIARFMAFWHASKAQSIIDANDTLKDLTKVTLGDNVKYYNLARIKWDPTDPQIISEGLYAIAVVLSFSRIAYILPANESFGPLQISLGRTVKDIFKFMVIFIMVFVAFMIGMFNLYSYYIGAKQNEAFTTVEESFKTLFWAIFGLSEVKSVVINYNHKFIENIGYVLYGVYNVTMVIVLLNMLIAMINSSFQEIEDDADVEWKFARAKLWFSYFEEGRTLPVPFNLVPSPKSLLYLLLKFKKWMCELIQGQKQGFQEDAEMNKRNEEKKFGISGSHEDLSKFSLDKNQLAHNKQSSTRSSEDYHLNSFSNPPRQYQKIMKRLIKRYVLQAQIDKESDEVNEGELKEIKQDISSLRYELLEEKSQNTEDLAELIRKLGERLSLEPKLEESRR
How it was run: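 TRPC6-expressing HEK293 cells were recorded with voltage ramps to obtain current–voltage relationships. Current was activated by GSK1702934A (1 μM) and test compound was applied at varying concentrations. IC50 was derived from a Hill-equation fit of the concentration-response curve.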

mouse TRPC7 = molecular target: T2, mouse TRPC7 (Mus musculus, UniProt Q9WVC5); test: Fluorescence Ca2+ assay in TRPC7-HEK293 cells; conditions: induced by 10 μM HDM
T2 sequence (Q9WVC5 1-862): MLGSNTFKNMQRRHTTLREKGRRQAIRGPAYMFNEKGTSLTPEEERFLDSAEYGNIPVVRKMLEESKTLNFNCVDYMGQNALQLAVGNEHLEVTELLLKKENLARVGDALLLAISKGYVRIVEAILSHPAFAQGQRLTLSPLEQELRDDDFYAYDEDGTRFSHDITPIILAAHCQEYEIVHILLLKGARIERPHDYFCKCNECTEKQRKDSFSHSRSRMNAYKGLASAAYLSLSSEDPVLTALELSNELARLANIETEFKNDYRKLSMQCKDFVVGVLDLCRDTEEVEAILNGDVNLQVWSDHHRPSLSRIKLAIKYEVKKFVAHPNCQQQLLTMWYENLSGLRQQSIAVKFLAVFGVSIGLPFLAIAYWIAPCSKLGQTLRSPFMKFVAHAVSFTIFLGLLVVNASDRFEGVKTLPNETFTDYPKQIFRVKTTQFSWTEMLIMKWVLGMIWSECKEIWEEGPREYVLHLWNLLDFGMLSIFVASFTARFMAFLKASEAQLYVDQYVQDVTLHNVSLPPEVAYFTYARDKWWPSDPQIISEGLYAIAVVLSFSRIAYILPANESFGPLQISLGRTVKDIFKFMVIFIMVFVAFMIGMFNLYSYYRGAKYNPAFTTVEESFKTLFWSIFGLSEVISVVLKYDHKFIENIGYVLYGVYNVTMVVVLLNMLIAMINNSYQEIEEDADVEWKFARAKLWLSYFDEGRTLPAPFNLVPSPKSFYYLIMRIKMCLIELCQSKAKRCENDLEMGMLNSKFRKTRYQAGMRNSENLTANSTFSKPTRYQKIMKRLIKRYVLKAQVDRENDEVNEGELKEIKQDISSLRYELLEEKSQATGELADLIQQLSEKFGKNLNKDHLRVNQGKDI

human TRPC3 = molecular target: T3, human TRPC3 (Homo sapiens, UniProt Q13507); test: Fluorescence Ca2+ assay in TRPC3-HEK293 cells
T3 sequence (Q13507 1-921): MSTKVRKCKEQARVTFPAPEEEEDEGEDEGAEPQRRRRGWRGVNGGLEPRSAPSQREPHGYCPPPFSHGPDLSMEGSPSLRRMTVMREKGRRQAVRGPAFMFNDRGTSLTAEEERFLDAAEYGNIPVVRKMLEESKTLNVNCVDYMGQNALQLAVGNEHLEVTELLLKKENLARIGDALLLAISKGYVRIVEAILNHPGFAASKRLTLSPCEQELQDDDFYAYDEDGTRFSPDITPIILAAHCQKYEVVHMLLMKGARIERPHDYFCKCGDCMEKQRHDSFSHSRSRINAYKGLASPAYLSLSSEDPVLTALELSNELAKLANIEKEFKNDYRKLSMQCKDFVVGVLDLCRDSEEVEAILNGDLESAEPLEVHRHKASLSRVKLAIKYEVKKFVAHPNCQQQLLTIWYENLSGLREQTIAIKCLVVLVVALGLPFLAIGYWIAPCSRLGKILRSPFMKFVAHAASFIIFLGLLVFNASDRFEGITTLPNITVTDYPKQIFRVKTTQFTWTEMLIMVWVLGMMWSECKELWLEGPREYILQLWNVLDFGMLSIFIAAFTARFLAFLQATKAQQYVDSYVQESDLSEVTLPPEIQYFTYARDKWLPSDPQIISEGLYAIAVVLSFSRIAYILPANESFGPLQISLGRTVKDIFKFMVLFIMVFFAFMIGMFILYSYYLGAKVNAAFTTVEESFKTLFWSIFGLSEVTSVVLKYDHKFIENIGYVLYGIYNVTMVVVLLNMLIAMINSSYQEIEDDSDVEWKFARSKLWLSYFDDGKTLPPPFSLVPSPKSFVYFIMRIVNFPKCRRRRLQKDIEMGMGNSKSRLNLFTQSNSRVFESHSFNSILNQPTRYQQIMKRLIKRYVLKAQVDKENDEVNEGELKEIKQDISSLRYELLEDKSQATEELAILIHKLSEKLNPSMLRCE

Sequence of TRPM8 (Q7Z2W7 whole entry, species assumed): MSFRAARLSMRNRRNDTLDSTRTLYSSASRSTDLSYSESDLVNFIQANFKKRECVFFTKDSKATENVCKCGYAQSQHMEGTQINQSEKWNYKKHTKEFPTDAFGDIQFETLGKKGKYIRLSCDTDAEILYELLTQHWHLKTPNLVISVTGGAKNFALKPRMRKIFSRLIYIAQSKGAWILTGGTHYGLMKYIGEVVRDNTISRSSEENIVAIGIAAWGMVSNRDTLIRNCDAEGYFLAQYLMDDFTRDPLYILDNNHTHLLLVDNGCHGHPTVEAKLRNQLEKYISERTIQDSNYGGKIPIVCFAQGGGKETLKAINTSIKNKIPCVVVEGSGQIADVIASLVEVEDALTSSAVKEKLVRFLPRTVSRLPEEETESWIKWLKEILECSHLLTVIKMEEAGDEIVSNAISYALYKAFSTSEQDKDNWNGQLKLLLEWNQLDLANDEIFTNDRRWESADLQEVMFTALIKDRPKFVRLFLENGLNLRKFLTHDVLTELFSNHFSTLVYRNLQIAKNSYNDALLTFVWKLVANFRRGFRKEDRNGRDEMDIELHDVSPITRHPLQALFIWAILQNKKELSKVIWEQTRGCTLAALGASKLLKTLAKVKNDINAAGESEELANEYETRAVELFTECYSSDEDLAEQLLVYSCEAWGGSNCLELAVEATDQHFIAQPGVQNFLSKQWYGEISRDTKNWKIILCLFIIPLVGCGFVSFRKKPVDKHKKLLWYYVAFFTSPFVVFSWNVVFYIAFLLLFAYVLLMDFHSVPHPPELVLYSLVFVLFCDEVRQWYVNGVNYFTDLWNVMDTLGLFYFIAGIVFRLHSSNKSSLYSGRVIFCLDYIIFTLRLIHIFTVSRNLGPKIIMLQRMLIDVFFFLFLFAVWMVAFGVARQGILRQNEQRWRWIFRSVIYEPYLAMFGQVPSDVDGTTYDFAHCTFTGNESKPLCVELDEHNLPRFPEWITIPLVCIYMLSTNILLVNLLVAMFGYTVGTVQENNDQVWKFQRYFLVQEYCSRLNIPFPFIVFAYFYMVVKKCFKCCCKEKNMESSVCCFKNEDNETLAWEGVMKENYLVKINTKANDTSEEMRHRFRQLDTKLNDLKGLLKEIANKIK

Effect on agonist-induced Ca2+ response, TRPM8 (TRPM8): did not significantly affect | IC50 (TRPC6): 4.19 ± 0.04 µM | Effect on TRPC6 currents (TRPC6; evoked by GSK1702934A 1 μM, whole-cell voltage clamp): immediately suppressed | IC50 (human TRPC3): 3.3 ± 0.13 µM
SMILES: COc1cccc2sc(N(CCN(C)C)C(=O)c3ccc4c(c3)CCCC4)nc12 [Compound 1s, N-(2-(dimethylamino)ethyl)-N-(4-methoxybenzo[d]thiazol-2-yl)-5,6,7,8-tetrahydronaphthalene-2-carboxamide]
Effect on Ca2+ response in TRPC7-HEK293 cells (mouse TRPC7): almost did not cause a discernible Ca^2+ response; also recorded: little or no effect; also recorded: no effect
